≈ marks a conversion by molar mass, not a printed value.
How the values were obtained:
TERT-RPE1 [1] = experiment: Cytotoxicity against human RPE1 cells assessed as reduction in cell viability after 48 hrs by ATPlite-based luminescent assay; conditions: RPE-1, 48 h
Summary of the method: (§1)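 Cells were grown […] with 10% FBS, glutamax, NEAA and pen/strep at 37 °C, 5% CO2. Media were DMEM for RPE-1, HepG2 and BJ (BJ plus 10 ng/ml bFGF), F-12K for PC3, and IMDM for K562/HL-60. Cells were seeded at 500 per well and dosed from DMSO at 12 concentrations, 40 µM to 1 nM, in triplicate. After 48 h, intracellular ATP was read by luminescence. ED50 was obtained by variable-slope nonlinear regression.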

Staphylococcus aureus [2] = experiment: Antibacterial activity against methicillin-resistant Staphylococcus aureus HK5996/08 clinical isolate after 24 hrs by microdilution assay; assay type: functional; conditions: HK5996/08, 24 h
BJ = experiment: Cytotoxicity against human BJ cells assessed as reduction in cell viability after 48 hrs by ATPlite-based luminescent assay; summary of the method: as §1
Enterococcus sp. [3] = experiment: Antibacterial activity against Enterococcus sp. HK14365/08 clinical isolate after 24 hrs by microdilution assay; assay type: functional; conditions: HK14365/08, 24 h
HL-60 [4] = experiment: Induction of apoptosis in human HL60 cells assessed as caspase 3/7 activity after 24 hrs by caspase-glo luminescent assay; assay type: cell-based; conditions: HL-60, 24 h
Summary of the method: (§2)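 Cells were seeded at 500 per well in their growth media and exposed to 12 concentrations from 40 µM to 1 nM, delivered from DMSO, in triplicate. After 24 h, caspase-3/7 activity was read by Caspase-Glo luminescence. Data were normalized and ED50 was fitted by variable-slope nonlinear regression.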

Klebsiella pneumoniae [5] = experiment: Antibacterial activity against Klebsiella pneumoniae HK14368/08 clinical isolate after 48 hrs by microdilution assay; assay type: functional; conditions: HK14368/08, 48 h
PC-3 [6] = experiment: Induction of apoptosis in human PC3 cells assessed as caspase 3/7 activity after 24 hrs by caspase-glo luminescent assay; assay type: cell-based; conditions: PC-3, 24 h; summary of the method: as §2
Klebsiella pneumoniae [7] = experiment: Antibacterial activity against Klebsiella pneumoniae HK11750/08 clinical isolate after 48 hrs by microdilution assay; assay type: functional; conditions: HK11750/08, 48 h
Pseudomonas aeruginosa [8] = experiment: Antibacterial activity against Pseudomonas aeruginosa ATCC 9027 after 48 hrs by microdilution assay; assay type: functional; conditions: ATCC 9027, 48 h
Summary of the method: (§3)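 Broth microdilution in Mueller-Hinton medium buffered to pH 7.4 (±0.2), with DMSO as diluent at no more than 2% final. Compounds were tested as 2-fold serial dilutions from 2000 to 0.488 µmol/l. The inoculum was 0.5 McFarland (1.5×10^8 cfu/ml). Plates were held at 37 °C and read visually at 24 and 48 h. MIC was taken as 95% growth inhibition versus control, determined twice in duplicate.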

K562 [9] = experiment: Induction of apoptosis in human K562 cells assessed as caspase 3/7 activity after 24 hrs by caspase-glo luminescent assay; assay type: cell-based; conditions: K562, 24 h; summary of the method: as §2
Klebsiella pneumoniae [10] = experiment: Antibacterial activity against Klebsiella pneumoniae HK14368/08 clinical isolate after 24 hrs by microdilution assay; assay type: functional; conditions: HK14368/08, 24 h
MCF7 = experiment: Cytotoxicity against human MCF7 cells assessed as reduction in cell viability after 48 hrs by ATPlite-based luminescent assay; conditions: MCF7, 48 h
Klebsiella pneumoniae [11] = experiment: Antibacterial activity against Klebsiella pneumoniae HK11750/08 clinical isolate after 24 hrs by microdilution assay; assay type: functional; conditions: HK11750/08, 24 h
HepG2 [12] = experiment: Induction of apoptosis in human HepG2 cells assessed as caspase 3/7 activity after 24 hrs by caspase-glo luminescent assay; assay type: cell-based; conditions: HepG2, 24 h; summary of the method: as §2
HL-60 [13] = experiment: Cytotoxicity against human HL60 cells assessed as reduction in cell viability after 48 hrs by ATPlite-based luminescent assay; conditions: HL-60, 48 h; summary of the method: as §1
Escherichia coli [14] = experiment: Antibacterial activity against Escherichia coli ATCC 8739 after 24 hrs by microdilution assay; assay type: functional; conditions: ATCC 8739, 24 h; summary of the method: as §3
Staphylococcus aureus [15] = experiment: Antibacterial activity against methicillin-resistant Staphylococcus aureus HK5996/08 clinical isolate after 48 hrs by microdilution assay; assay type: functional; conditions: HK5996/08, 48 h
[16] = test system: Staphylococcus epidermidis; experiment: Antibacterial activity against Staphylococcus epidermidis HK6966/08 clinical isolate after 48 hrs by microdilution assay; assay type: functional; conditions: HK6966/08, 48 h
K562 [17] = experiment: Cytotoxicity against human K562 cells assessed as reduction in cell viability after 48 hrs by ATPlite-based luminescent assay; conditions: K562, 48 h; summary of the method: as §1
PC-3 [18] = experiment: Cytotoxicity against human PC3 cells assessed as reduction in cell viability after 48 hrs by ATPlite-based luminescent assay; conditions: PC-3, 48 h; summary of the method: as §1
Enterococcus sp. [19] = experiment: Antibacterial activity against Enterococcus sp. HK14365/08 clinical isolate after 48 hrs by microdilution assay; assay type: functional; conditions: HK14365/08, 48 h
TERT-RPE1 [20] = experiment: Induction of apoptosis in human RPE1 cells assessed as caspase 3/7 activity after 24 hrs by caspase-glo luminescent assay; assay type: cell-based; conditions: RPE-1, 24 h; summary of the method: as §2
Pseudomonas aeruginosa [21] = experiment: Antibacterial activity against Pseudomonas aeruginosa ATCC 9027 after 24 hrs by microdilution assay; assay type: functional; conditions: ATCC 9027, 24 h; summary of the method: as §3
Staphylococcus aureus [22] = experiment: Antibacterial activity against Staphylococcus aureus ATCC 6538 after 48 hrs by microdilution assay; assay type: functional; conditions: ATCC 6538, 48 h
Staphylococcus aureus [23] = experiment: Antibacterial activity against Staphylococcus aureus ATCC 6538 after 24 hrs by microdilution assay; assay type: functional; conditions: ATCC 6538, 24 h
[24] = test system: Staphylococcus epidermidis; experiment: Antibacterial activity against Staphylococcus epidermidis HK6966/08 clinical isolate after 24 hrs by microdilution assay; assay type: functional; conditions: HK6966/08, 24 h
HepG2 [25] = experiment: Cytotoxicity against human HepG2 cells assessed as reduction in cell viability after 48 hrs by ATPlite-based luminescent assay; conditions: HepG2, 48 h; summary of the method: as §1
Escherichia coli [26] = experiment: Antibacterial activity against Escherichia coli ATCC 8739 after 48 hrs by microdilution assay; assay type: functional; conditions: ATCC 8739, 48 h; summary of the method: as §3

Cc1ccc(C2=C(c3cccc(Cl)c3)C(=O)OC2)cc1
IC50 (TERT-RPE1 [1]): 0.88 µM
MIC95 (Staphylococcus aureus [2]): 15.6 µM (≈ 4.45 µg/mL)
IC50 (BJ): > 40 µM
MIC95 (Enterococcus sp. [3]): > 500 µM
IC50 (HL-60 [4]): > 40 µM
MIC95 (Klebsiella pneumoniae [5]): > 500 µM
IC50 (PC-3 [6]): > 40 µM
MIC95 (Klebsiella pneumoniae [7]): > 500 µM
MIC95 (Pseudomonas aeruginosa [8]): > 500 µM
IC50 (K562 [9]): > 40 µM
MIC95 (Klebsiella pneumoniae [10]): > 500 µM
IC50 (MCF7): > 40 µM
MIC95 (Klebsiella pneumoniae [11]): > 500 µM
IC50 (HepG2 [12]): > 40 µM
IC50 (HL-60 [13]): 0.48 µM
MIC95 (Escherichia coli [14]): > 500 µM
MIC95 (Staphylococcus aureus [15]): 15.6 µM (≈ 4.45 µg/mL)
MIC95 [16]: 15.6 µM (≈ 4.45 µg/mL)
IC50 (K562 [17]): 0.21 µM
IC50 (PC-3 [18]): > 40 µM
MIC95 (Enterococcus sp. [19]): > 500 µM
IC50 (TERT-RPE1 [20]): > 40 µM
MIC95 (Pseudomonas aeruginosa [21]): > 500 µM
MIC95 (Staphylococcus aureus [22]): 1.95 µM (≈ 0.555 µg/mL)
MIC95 (Staphylococcus aureus [23]): 1.95 µM (≈ 0.555 µg/mL)
MIC95 [24]: 15.6 µM (≈ 4.45 µg/mL)
IC50 (HepG2 [25]): > 40 µM
MIC95 (Escherichia coli [26]): > 500 µM

O=C1OCC(c2ccc(O)c(O)c2)=C1c1ccc(O)cc1
IC50 (TERT-RPE1 [1]): > 40 µM
MIC95 (Staphylococcus aureus [2]): 250 µM (≈ 71.1 µg/mL)
IC50 (BJ): > 40 µM
MIC95 (Enterococcus sp. [3]): 500 µM (≈ 142 µg/mL)
IC50 (HL-60 [4]): > 40 µM
MIC95 (Klebsiella pneumoniae [5]): > 500 µM
IC50 (PC-3 [6]): > 40 µM
MIC95 (Klebsiella pneumoniae [7]): > 500 µM
MIC95 (Pseudomonas aeruginosa [8]): > 500 µM
IC50 (K562 [9]): > 40 µM
MIC95 (Klebsiella pneumoniae [10]): > 500 µM
IC50 (MCF7): > 40 µM
MIC95 (Klebsiella pneumoniae [11]): > 500 µM
IC50 (HepG2 [12]): > 40 µM
IC50 (HL-60 [13]): > 40 µM
MIC95 (Escherichia coli [14]): > 500 µM
MIC95 (Staphylococcus aureus [15]): 500 µM (≈ 142 µg/mL)
MIC95 [16]: 500 µM (≈ 142 µg/mL)
IC50 (K562 [17]): 16.2 µM
IC50 (PC-3 [18]): > 40 µM
MIC95 (Enterococcus sp. [19]): 500 µM (≈ 142 µg/mL)
IC50 (TERT-RPE1 [20]): > 40 µM
MIC95 (Pseudomonas aeruginosa [21]): > 500 µM
MIC95 (Staphylococcus aureus [22]): 500 µM (≈ 142 µg/mL)
MIC95 (Staphylococcus aureus [23]): 250 µM (≈ 71.1 µg/mL)
MIC95 [24]: 250 µM (≈ 71.1 µg/mL)
IC50 (HepG2 [25]): > 40 µM
MIC95 (Escherichia coli [26]): > 500 µM
